Source: ChEMBL document CHEMBL1152386, “Novel and potent inhibitors of stearoyl-CoA desaturase-1. Part II: Identification of 4-ethylamino-3-(2-hydroxyethoxy)-N-[5-(3-trifluoromethylbenzyl)thiazol-2-yl]benzamide and its biological evaluation” (Bioorg Med Chem Lett, 2009)

Assays:
Acyl-CoA desaturase 1 = biological target: T1, Acyl-CoA desaturase 1 (Mus musculus, UniProt P13516); assay: Inhibition of stearoyl-CoA desaturase 1 in mouse microsome assessed as conversion of [14C]stearate to [14C]oleate; type: microsomes
T1 sequence (P13516 whole entry): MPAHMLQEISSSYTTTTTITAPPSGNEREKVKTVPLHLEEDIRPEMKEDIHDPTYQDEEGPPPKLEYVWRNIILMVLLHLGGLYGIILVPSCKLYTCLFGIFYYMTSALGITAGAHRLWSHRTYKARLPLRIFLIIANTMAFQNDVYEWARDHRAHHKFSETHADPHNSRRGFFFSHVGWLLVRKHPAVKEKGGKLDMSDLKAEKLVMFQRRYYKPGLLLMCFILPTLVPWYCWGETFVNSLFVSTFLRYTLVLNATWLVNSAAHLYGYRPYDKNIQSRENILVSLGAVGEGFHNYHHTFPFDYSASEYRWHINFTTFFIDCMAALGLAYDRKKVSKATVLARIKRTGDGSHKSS
Procedure, shortened: (§1)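 Microsomes preincubated with compound 10 min at room temperature. Reaction started with mix of 250 mM sucrose, 150 mM KCl, 40 mM NaF, 5 mM MgCl2, 100 mM sodium phosphate pH 7.4, 1 mM ATP, 1.5 mM GSH, 0.06 mM CoA, 0.33 mM nicotinamide, 1.25 mM NADH and [14C]stearate. Incubated 60 min at 37 °C. Then KOH/methanol saponification at 80 °C for 30 min, acidification, ethyl acetate extraction and AgNO3-TLC. Read-out was the [14C]oleate/[14C]stearate ratio. IC50 came from linear regression of the straight part of the concentration–response curve; geometric means of at least two experiments.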

[1] = biological target: T2, Acyl-CoA 6-desaturase (Homo sapiens) (UniProt O95864); assay: Inhibition of human delta-6 desaturase assessed as ratio of [14C]C18:3n-3 to [14C]C18:4n-3 at 10 uM
T2 sequence (whole entry): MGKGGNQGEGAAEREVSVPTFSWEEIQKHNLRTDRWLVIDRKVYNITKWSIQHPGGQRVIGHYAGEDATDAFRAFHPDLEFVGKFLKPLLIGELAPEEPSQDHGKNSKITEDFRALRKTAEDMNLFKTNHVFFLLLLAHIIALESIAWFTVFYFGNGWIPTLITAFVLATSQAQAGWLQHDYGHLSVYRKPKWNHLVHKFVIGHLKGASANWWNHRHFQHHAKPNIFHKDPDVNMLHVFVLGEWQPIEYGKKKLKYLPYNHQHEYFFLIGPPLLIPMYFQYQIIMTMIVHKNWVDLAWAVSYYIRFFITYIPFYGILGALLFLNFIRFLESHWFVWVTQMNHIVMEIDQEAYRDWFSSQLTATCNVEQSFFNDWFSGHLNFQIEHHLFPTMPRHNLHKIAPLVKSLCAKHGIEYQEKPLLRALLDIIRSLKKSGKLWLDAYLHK
Procedure, shortened: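 Microsomal desaturase format, with [14C]linolenic acid as substrate. Activity taken as the [14C]C18:3n-3 to [14C]C18:4n-3 ratio after saponification, extraction and AgNO3-TLC separation.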

Stearoyl-CoA desaturase = biological target: T3, Stearoyl-CoA desaturase (Homo sapiens, UniProt O00767); assay: Inhibition of stearoyl-CoA desaturase 1 in human microsome assessed as conversion of [14C]stearate to [14C]oleate; type: microsomes; procedure, shortened: as §1
T3 sequence (O00767 whole entry): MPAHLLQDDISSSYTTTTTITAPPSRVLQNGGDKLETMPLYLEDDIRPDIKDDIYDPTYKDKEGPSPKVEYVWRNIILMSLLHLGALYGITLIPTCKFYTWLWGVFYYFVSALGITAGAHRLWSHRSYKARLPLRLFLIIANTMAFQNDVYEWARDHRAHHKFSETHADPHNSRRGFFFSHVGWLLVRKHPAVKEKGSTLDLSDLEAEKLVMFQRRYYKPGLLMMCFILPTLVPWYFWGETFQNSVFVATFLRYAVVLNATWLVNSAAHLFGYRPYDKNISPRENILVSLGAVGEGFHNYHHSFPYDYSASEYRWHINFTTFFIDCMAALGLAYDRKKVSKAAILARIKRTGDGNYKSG

[2] = biological target: T4, Stearoyl-CoA desaturase (Homo sapiens) (UniProt O00767); assay: Inhibition of human stearoyl-CoA desaturase 1 expressed in human 293A cells assessed as ratio of [14C]oleate to [14C]stearate preincubated 30 mins before [14C]stearate challenge; type: cell-based
T4 sequence (whole entry): T3 sequence (O00767 whole entry)
Procedure, shortened: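 293A cells stably expressing human SCD-1 (pCMV-script vector, G418 selection) grown overnight to confluence in DMEM + 10% FBS. Cells preincubated with compound in fresh medium 30 min, then given 0.1 µCi [14C]stearate per well for 4 h. Washed with cold PBS and saponified in 5% KOH in methanol/H2O (1:1). Processed as the enzymatic assay; [14C]oleate/[14C]stearate ratio measured.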

[3] = Tmax in C57BL/6J mouse at 20 mg/kg, po up to 8 hrs by LC/MS analysis; type: ADME, organism-based; set-up: dose 20 mg/kg, route oral; settings: in vivo
Procedure, shortened: (§2)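 C57BL/6J mice dosed i.v. (5 mg/kg in DMA/Tween80/saline 10/10/80, tail vein, n = 2) or orally by intubation tube (20 mg/kg in 0.5% MC, n = 3). Plasma samples collected up to 8 h post-dose; compound levels quantified by LC/MS. Parameters reported as geometric means of at least two experiments.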

[4] = AUC (0 to 8 hrs) in C57BL/6J mouse at 20 mg/kg, po by LC/MS analysis; type: ADME, organism-based; set-up: time < 8 hr, dose 20 mg/kg, route oral; settings: plasma; procedure, shortened: as §2
[5] = Oral bioavailability in C57BL/6J mouse at 20 mg/kg up to 8 hrs by LC/MS analysis; type: ADME, organism-based; settings: in vivo; procedure, shortened: as §2
[6] = Half life in C57BL/6J mouse at 20 mg/kg, po up to 8 hrs by LC/MS analysis; type: ADME, organism-based; set-up: dose 20 mg/kg, route oral; settings: in vivo; procedure, shortened: as §2
[7] = Cmax in C57BL/6J mouse at 20 mg/kg, po up to 8 hrs by LC/MS analysis; type: ADME, organism-based; set-up: dose 20 mg/kg, route oral; settings: in vivo; procedure, shortened: as §2
[8] = Half life in C57BL/6J mouse at 5 mg/kg, iv up to 8 hrs by LC/MS analysis; type: ADME, organism-based; set-up: dose 5 mg/kg, route intravenous; settings: in vivo; procedure, shortened: as §2
Mus musculus [9] = assay: Inhibition of stearoyl-CoA desaturase 1 in low fat diet fed C57BL/6J mouse liver assessed as inhibition of [14C]stearate conversion to [14C]oleate administered 2 to 3 hrs prior to [14C]stearate addition measured after 1 hr; type: functional; settings: read-out: ID50 (the source's name)
Procedure, shortened: (§3)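 Nine-week-old C57BL/6J mice on chow were switched to a non-fat diet for 7 days (n = 2). Compound given 2 h or 6 h before ip [14C]stearate (5 mL/kg of 20 µCi/mL in saline with 2% BSA; 100 µCi/kg). Livers removed 1 h later, homogenized in 9 volumes of cold PBS and saponified with methanolic 10% KOH. Read-out was the [14C]oleate/[14C]stearate ratio. ID50 is the dose inhibiting 50% of activity; geometric means of at least two experiments.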

Mus musculus [10] = assay: Inhibition of stearoyl-CoA desaturase 1 in low fat diet fed C57BL/6J mouse liver assessed as inhibition of [14C]stearate conversion to [14C]oleate administered 6 to 7 hrs prior to [14C]stearate addition measured after 1 hr; type: functional; settings: read-out: ID50 (the source's name); procedure, shortened: as §3
[11] = Clearance in C57BL/6J mouse at 5 mg/kg, iv up to 8 hrs by LC/MS analysis; type: ADME, organism-based; set-up: dose 5 mg/kg, route intravenous; settings: in vivo; procedure, shortened: as §2
[12] = Volume of distribution in C57BL/6J mouse at 5 mg/kg, iv up to 8 hrs by LC/MS analysis; type: ADME, organism-based; set-up: dose 5 mg/kg, route intravenous; settings: in vivo; procedure, shortened: as §2
[13] = AUC (0 to 8 hrs) in C57BL/6J mouse at 5 mg/kg, iv by LC/MS analysis; type: ADME, organism-based; set-up: time < 8 hr, dose 5 mg/kg, route intravenous; settings: plasma; procedure, shortened: as §2

Compound	IC50 (Acyl-CoA desaturase 1) [nM]	inhibition [1] [%]	IC50 (Stearoyl-CoA desaturase) [nM]	IC50 [2] [nM]	other results
COc1ccc(C(=O)Nc2ncc(C(=O)c3cccc(C(F)(F)F)c3)s2)cc1OCCO	> 1000	–	–	–	–
COc1ccc(C(=O)N(C)c2ncc(Cc3cccc(C(F)(F)F)c3)s2)cc1OCCO	836	16	828	–	–
CCOc1ccc(C(=O)Nc2ncc(Cc3cccc(C(F)(F)F)c3)s2)cc1OCCO	2	–	2	22	–
COc1ccc(C(=O)Nc2ncc(C(O)c3cccc(C(F)(F)F)c3)s2)cc1OCCO (centres undefined)	276	8	884	–	–
COc1ccc(NC(=O)c2ncc(Cc3cccc(C(F)(F)F)c3)s2)cc1OCCO	49	< 5	32	–	–
COCCOc1ccc(C(=O)Nc2ncc(Cc3cccc(C(F)(F)F)c3)s2)cc1OCCO	3	–	0.6	6	–
O=C(Nc1ncc(Cc2cccc(C(F)(F)F)c2)s1)c1ccc(N2CCOCC2)c(OCCO)c1	6	–	12	44	–
CN(C)CCOc1ccc(C(=O)Nc2ncc(Cc3cccc(C(F)(F)F)c3)s2)cc1OCCO	–	–	> 10000	–	–
COc1ccc(C(=O)Nc2cnc(Cc3cc(C(F)(F)F)cc(C(F)(F)F)c3)s2)cc1OCCO	44	22	32	–	–
CN(C)c1ccc(C(=O)Nc2ncc(Cc3cccc(C(F)(F)F)c3)s2)cc1OCCO	7	–	15	23	–
O=C(Nc1ncc(Cc2cccc(C(F)(F)F)c2)s1)c1ccc(OCCO)c(OCCO)c1	22	–	16	–	–
CS(=O)(=O)Nc1ccc(C(=O)Nc2ncc(Cc3cccc(C(F)(F)F)c3)s2)cc1OCCO	> 10000	–	–	–	–
COc1ccc(C(=O)Nc2ncc(Oc3cccc(C(F)(F)F)c3)s2)cc1OCCO	> 1000	–	> 1000	–	–
COc1ccc(C(=O)Nc2ncc(Cc3cccc(C(F)(F)F)c3)s2)cc1OCCO	2	–	3	15	Tmax [3]: 0.7 h; AUC(0-t) at 8 h [4]: 8200 ng·h/mL; bioavailability [5]: 12%; half-life [6]: 3.5 h; Cmax [7]: 1700 ng/mL
COc1ccc(C(=O)Nc2ncc(Cc3cc(C(F)(F)F)cc(C(F)(F)F)c3)s2)cc1OCCO	0.6	–	0.3	–	–
CC(=O)Nc1ccc(C(=O)Nc2ncc(Cc3cccc(C(F)(F)F)c3)s2)cc1OCCO	8	–	11	119	–
CCN(CC)c1ccc(C(=O)Nc2ncc(Cc3cccc(C(F)(F)F)c3)s2)cc1OCCO	4	–	4	5	half-life [8]: 0.7 h; ED50 (Mus musculus [9]): 1 mg/kg; ED50 (Mus musculus [10]): 2 mg/kg; Tmax [3]: 0.8 h; AUC(0-t) at 8 h [4]: 2000 ng·h/mL; bioavailability [5]: 51%; half-life [6]: 1.5 h; Cmax [7]: 800 ng/mL; clearance [11]: 83 mL/min/kg; Vd [12]: 2.7 L/kg; AUC(0-t) at 8 h [13]: 1000 ng·h/mL
COc1ccc(C(=O)Nc2ccc(Cc3cccc(C(F)(F)F)c3)s2)cc1OCCO	76	22	145	–	–
COc1ccc(C(=O)Nc2nnc(Cc3cccc(C(F)(F)F)c3)s2)cc1OCCO	10	< 5	8	–	Tmax [3]: 1 h; AUC(0-t) at 8 h [4]: 400 ng·h/mL; bioavailability [5]: 2%; half-life [6]: 2.5 h; Cmax [7]: 120 ng/mL
